In ChEMBL document CHEMBL4330069, “Boosting the efficacy of anti-MRSA β-lactam antibiotics via an easily accessible, non-cytotoxic and orally bioavailable FtsZ inhibitor” (Eur J Med Chem, 2019):
Values after ≈ are worked out from the molar mass of the structure shown.

Assays:
[1] = system: Staphylococcus aureus; assay: Antibacterial activity against multidrug-resistant Staphylococcus aureus isolate 757 by broth microdilution assay; type: functional
Outline: (§1)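 Broth microdilution MIC per CLSI guidelines against clinical MRSA isolates, for β-lactams and test compound alone and in combination. Compounds were dissolved in DMSO. Growth was read by eye, in duplicate. FIC index = FIC(compound) + FIC(drug); synergy defined as FIC index ≤0.5.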

[2] = system: Staphylococcus aureus; assay: Antibacterial activity against multidrug-resistant Staphylococcus aureus isolate 2224 by broth microdilution assay; type: functional; outline: as §1
[3] = system: Staphylococcus aureus; assay: Synergistic antibacterial activity against multidrug-resistant Staphylococcus aureus isolate 2901 in presence of amoxicillin by broth microdilution assay; type: functional
Outline: (§2)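 CLSI broth microdilution on clinical MRSA isolates. MICs were measured for the β-lactam alone, the test agent alone and the two combined. Compounds were dissolved in DMSO, and growth inhibition was scored by eye. FIC index is the sum, over both agents, of MIC in combination divided by MIC alone. An FIC index ≤0.5 was taken as synergy.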

[4] = system: Staphylococcus aureus; assay: Synergistic antibacterial activity against multidrug-resistant Staphylococcus aureus isolate 3411 in presence of amoxicillin by broth microdilution assay; type: functional; outline: as §2
[5] = system: Staphylococcus aureus; assay: Synergistic antibacterial activity against multidrug-resistant Staphylococcus aureus isolate 2728 in presence of amoxicillin by broth microdilution assay; type: functional; outline: as §2
[6] = system: Staphylococcus aureus; assay: Synergistic antibacterial activity against multidrug-resistant Staphylococcus aureus isolate 3589 in presence of methicillin by broth microdilution assay; type: functional
[7] = system: Staphylococcus aureus; assay: Synergistic antibacterial activity against multidrug-resistant Staphylococcus aureus isolate 1136 in presence of methicillin by broth microdilution assay; type: functional
Outline: (§3)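 Clinical MRSA isolate panel; compound and β-lactam tested alone and in combination by CLSI broth microdilution, compounds dissolved in DMSO, growth inhibition scored by eye, run in duplicate. FIC index = FIC(compound) + FIC(drug), each the MIC in combination divided by the MIC alone; an index ≤ 0.5 was called synergy.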

[8] = system: Staphylococcus aureus; assay: Synergistic antibacterial activity against multidrug-resistant Staphylococcus aureus isolate 2895 in presence of methicillin by broth microdilution assay; type: functional; outline: as §2
[9] = system: Staphylococcus aureus; assay: Synergistic antibacterial activity against multidrug-resistant Staphylococcus aureus isolate 3580 in presence of methicillin by broth microdilution assay; type: functional
[10] = system: Staphylococcus aureus; assay: Synergistic antibacterial activity against multidrug-resistant Staphylococcus aureus isolate 231 in presence of cloxacillin by broth microdilution assay; type: functional; outline: as §3
[11] = system: Staphylococcus aureus; assay: Synergistic antibacterial activity against multidrug-resistant Staphylococcus aureus isolate 3589 in presence of cloxacillin by broth microdilution assay; type: functional
[12] = system: Staphylococcus aureus; assay: Synergistic antibacterial activity against multidrug-resistant Staphylococcus aureus isolate 2516 in presence of cloxacillin by broth microdilution assay; type: functional; outline: as §2
[13] = system: Staphylococcus aureus; assay: Synergistic antibacterial activity against multidrug-resistant Staphylococcus aureus isolate 2224 in presence of cloxacillin by broth microdilution assay; type: functional; outline: as §3
[14] = system: Staphylococcus aureus; assay: Synergistic antibacterial activity against multidrug-resistant Staphylococcus aureus isolate 1449 in presence of cloxacillin by broth microdilution assay; type: functional; outline: as §3
[15] = system: Staphylococcus aureus; assay: Synergistic antibacterial activity against multidrug-resistant Staphylococcus aureus isolate 1344 in presence of cefuroxime by broth microdilution assay; type: functional; outline: as §3
[16] = system: Staphylococcus aureus; assay: Synergistic antibacterial activity against multidrug-resistant Staphylococcus aureus isolate 3332 in presence of cefuroxime by broth microdilution assay; type: functional; outline: as §2
[17] = system: Staphylococcus aureus; assay: Synergistic antibacterial activity against multidrug-resistant Staphylococcus aureus isolate 3267 in presence of cefuroxime by broth microdilution assay; type: functional; outline: as §2
[18] = system: Staphylococcus aureus; assay: Synergistic antibacterial activity against multidrug-resistant Staphylococcus aureus isolate 774 in presence of cefuroxime by broth microdilution assay; type: functional
[19] = system: Staphylococcus aureus; assay: Synergistic antibacterial activity against multidrug-resistant Staphylococcus aureus isolate 2973 in presence of cefuroxime by broth microdilution assay; type: functional; outline: as §2
[20] = system: Staphylococcus aureus; assay: Synergistic antibacterial activity against multidrug-resistant Staphylococcus aureus isolate 85 in presence of cefuroxime by broth microdilution assay; type: functional
[21] = system: Staphylococcus aureus; assay: Synergistic antibacterial activity against multidrug-resistant Staphylococcus aureus isolate 2895 in presence of meropenem by broth microdilution assay; type: functional; outline: as §2
[22] = system: Staphylococcus aureus; assay: Synergistic antibacterial activity against multidrug-resistant Staphylococcus aureus isolate 1749 in presence of meropenem by broth microdilution assay; type: functional; outline: as §3
[23] = system: Staphylococcus aureus; assay: Synergistic antibacterial activity against multidrug-resistant Staphylococcus aureus isolate 1717 in presence of meropenem by broth microdilution assay; type: functional; outline: as §3
[24] = system: Staphylococcus aureus; assay: Synergistic antibacterial activity against multidrug-resistant Staphylococcus aureus isolate 231 assessed as fractional Inhibitory concentration index in presence of amoxicillin by broth microdilution assay; type: functional
Outline: (§4)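 CLSI broth microdilution run on clinical MRSA isolates with each β-lactam alone, the test agent alone, and the two combined; agents dissolved in DMSO. Growth inhibition was read by eye. FIC index = FIC(compound) + FIC(β-lactam), where each FIC is the MIC in combination divided by the MIC alone. An index ≤0.5 was taken as synergy.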

[25] = system: Staphylococcus aureus; assay: Synergistic antibacterial activity against multidrug-resistant Staphylococcus aureus isolate 1717 assessed as fractional Inhibitory concentration index in presence of amoxicillin by broth microdilution assay; type: functional; outline: as §4
[26] = system: Staphylococcus aureus; assay: Synergistic antibacterial activity against multidrug-resistant Staphylococcus aureus isolate 85 assessed as fractional Inhibitory concentration index in presence of amoxicillin by broth microdilution assay; type: functional
[27] = system: Staphylococcus aureus; assay: Synergistic antibacterial activity against multidrug-resistant Staphylococcus aureus isolate 254 assessed as fractional Inhibitory concentration index in presence of methicillin by broth microdilution assay; type: functional
[28] = system: Staphylococcus aureus; assay: Synergistic antibacterial activity against multidrug-resistant Staphylococcus aureus isolate 1344 assessed as fractional Inhibitory concentration index in presence of cloxacillin by broth microdilution assay; type: functional; outline: as §4
[29] = system: Staphylococcus aureus; assay: Synergistic antibacterial activity against multidrug-resistant Staphylococcus aureus isolate 256 assessed as fractional Inhibitory concentration index in presence of cloxacillin by broth microdilution assay; type: functional
[30] = system: Staphylococcus aureus; assay: Synergistic antibacterial activity against multidrug-resistant Staphylococcus aureus isolate 3332 assessed as fractional Inhibitory concentration index in presence of cloxacillin by broth microdilution assay; type: functional
[31] = system: Staphylococcus aureus; assay: Synergistic antibacterial activity against multidrug-resistant Staphylococcus aureus isolate 2728 assessed as fractional Inhibitory concentration index in presence of cloxacillin by broth microdilution assay; type: functional
[32] = system: Staphylococcus aureus; assay: Synergistic antibacterial activity against multidrug-resistant Staphylococcus aureus isolate 1344 assessed as fractional Inhibitory concentration index in presence of cefuroxime by broth microdilution assay; type: functional; outline: as §4
[33] = system: Staphylococcus aureus; assay: Synergistic antibacterial activity against multidrug-resistant Staphylococcus aureus isolate 3267 assessed as fractional Inhibitory concentration index in presence of cefuroxime by broth microdilution assay; type: functional
[34] = system: Staphylococcus aureus; assay: Synergistic antibacterial activity against multidrug-resistant Staphylococcus aureus isolate 2919 assessed as fractional Inhibitory concentration index in presence of cefuroxime by broth microdilution assay; type: functional
[35] = system: Staphylococcus aureus; assay: Synergistic antibacterial activity against multidrug-resistant Staphylococcus aureus isolate 2224 assessed as fractional Inhibitory concentration index in presence of meropenem by broth microdilution assay; type: functional; outline: as §4
[36] = AUC (0 to infinity) in Sprague-Dawley rat at 50 mg/kg, po by UPLC-MS/MS analysis; type: ADME, organism-based; design: dose 50 mg/kg, route oral, time infinity; settings: in vivo
[37] = Oral bioavailability in Sprague-Dawley rat at 50 mg/kg by UPLC-MS/MS analysis; type: ADME, organism-based; settings: in vivo
Outline: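 Male Sprague–Dawley rats (250-280 g) dosed IV at 1 mg/kg or by oral feeding at 50 mg/kg. Jugular blood taken from 5 to 420 min (IV) or 2 to 600 min (oral). Plasma proteins precipitated with methanol, then analysed by UPLC-MS/MS with positive ESI. Parameters from non-compartmental analysis.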

`CCCCCCCCCNc1ccc(F)c(C(N)=O)c1F` gave an MIC [1] of 128 µg/mL (≈ 429 µM), an MIC [2] of 1020 µg/mL (≈ 3430 µM) and an MIC [3] of 16 µg/mL. For the same compound, the MIC [4] was 4 µg/mL, the MIC [5] was 8 µg/mL and the MIC [6] was 4 µg/mL. The MIC [7] was 4 µg/mL, the MIC [8] was 4 µg/mL and the MIC [9] was 2 µg/mL. The MIC [10] was 2 µg/mL, the MIC [11] was 2 µg/mL and the MIC [12] was 2 µg/mL. For the same compound, the MIC [13] was 2 µg/mL, the MIC [14] was 0.5 µg/mL and the MIC [15] was 4 µg/mL. The MIC [16] was 2 µg/mL, the MIC [17] was 2 µg/mL and the MIC [18] was 2 µg/mL. The MIC [19] was 4 µg/mL, the MIC [20] was 2 µg/mL and the MIC [21] was 2 µg/mL. For the same compound, the MIC [22] was 4 µg/mL, the MIC [23] was 2 µg/mL and the “fractional inhibitory concentration index (FICI)” value [24] was 0.5. For the same compound, the “fractional inhibitory concentration index (FICI)” value [25] was 1.1, the “fractional inhibitory concentration index (FICI)” value [26] was 0 and the “fractional inhibitory concentration index (FICI)” value [27] was 0.3. For the same compound, the “fractional inhibitory concentration index (FICI)” value [28] was 0.1, the “fractional inhibitory concentration index (FICI)” value [29] was 0.1 and the “fractional inhibitory concentration index (FICI)” value [30] was 0.4. The “fractional inhibitory concentration index (FICI)” value [31] was 1, the “fractional inhibitory concentration index (FICI)” value [32] was 0.3 and the “fractional inhibitory concentration index (FICI)” value [33] was 0. For the same compound, the “fractional inhibitory concentration index (FICI)” value [34] was 0.3, the “fractional inhibitory concentration index (FICI)” value [35] was 4 and the AUC(0-inf) [36] was 10300 ng·h/mL. It also gave a bioavailability [37] of 13%.
